Reference: paper PMC9638899 (Nucleic Acids Research, 2022)
“And” between values parts separate entries of the source, which are not always exact repeats. Equal values may be shown once.

How the values were obtained:
[1] = tested on: Sis0455 E17/E37 glycine substitution; experiment: cA4 cleavage activity assay, LC ESI-MS, Sis0455 E17/E37 glycine substitution; type: biochemical, Sulfolobus islandicus; settings: 40 μM cA4, 2 μM enzyme, 70°C, one hour, E17/E37 substituted by glycine
In short: (§1)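 Each 50 μl reaction held 40 μM cA4 and 2 μM His-tagged Sis0455 variant (E. coli-expressed) in 20 mM Tris pH 8.0, 100 mM NaCl, 1 mM EDTA, for 1 h at 70°C. A no-enzyme control was included. Reactions were stopped at 4°C, phenol-extracted, dried and taken up in 8.6 mM TEA pH 8.3. Products were separated on C18 reverse-phase UPLC (TEA/acetonitrile gradient, 30°C) and read by negative-ion ESI-MS. Runs were at least duplicates.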

[2] = tested on: Sso2081; settings: Sso2081 versus Sso1393; cited from earlier work
[3] = biological target: Sis0455; experiment: ITC binding of cA4 to Sis0455 wild type; parameters: species or system Sulfolobus islandicus
[4] = tested on: Sis0811; experiment: Binding of cA4 to Sis0811; parameters: species or system Sulfolobus islandicus; settings: Sis0811 versus SisCsx1
[5] = biological target: Sis0455 E17G/T37G; experiment: ITC binding of cA4 to Sis0455 E17G/T37G; parameters: species or system Sulfolobus islandicus; settings: 25°C, E17G/T37G mutant
In short: (§2)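 His-tagged Sis0455 mutants (site-directed) were expressed in E. coli BL21 pRARE and purified. Protein and cA4 were dialysed into 50 mM HEPES pH 8.0, 300 mM KCl. cA4 (~50 or 100 μM, syringe) was titrated into protein (~5 or 10 μM) at 25°C: one 0.4 μl injection, then 19 × 2 μl, 150 s apart, 750 rpm. cA4-into-buffer controls were run. Normalised heats were fitted to a single-site model.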

[6] = tested on: Sis0455-K106G; experiment: cA4 cleavage activity assay, LC ESI-MS, Sis0455-K106G; type: biochemical, Sulfolobus islandicus; settings: 40 μM cA4, 2 μM enzyme, 70°C, one hour
In short: as §1

[7] = tested on: SisCsx1; experiment: Binding of cA4 to SisCsx1; parameters: species or system Sulfolobus islandicus; settings: SisCsx1 versus Sis0455
[8] = tested on: Sis0455 T10G; experiment: cA4 cleavage activity assay, LC ESI-MS, Sis0455 T10 glycine substitution; type: biochemical, Sulfolobus islandicus; settings: 40 μM cA4, 2 μM enzyme, 70°C, one hour, T10 substituted by glycine
In short: as §1

[9] = tested on: Sis0455-R105G; experiment: cA4 cleavage activity assay, LC ESI-MS, Sis0455-R105G; type: biochemical, Sulfolobus islandicus; settings: 40 μM cA4, 2 μM enzyme, 70°C, one hour
In short: as §1

[10] = tested on: Sis0455-E41G/R134G; experiment: cA4 cleavage activity assay, LC ESI-MS, Sis0455-E41G/R134G; type: biochemical, Sulfolobus islandicus; settings: 40 μM cA4, 2 μM enzyme, 70°C, one hour
In short: as §1

[11] = tested on: Sis0455-R105G; experiment: ITC binding of cA4 to Sis0455-R105G; parameters: species or system Sulfolobus islandicus; settings: 25°C, R105G mutant
In short: as §2

[12] = tested on: Sis0455 Q130G/Y133G; experiment: cA4 cleavage activity assay, LC ESI-MS, Sis0455 Q130G/Y133G; type: biochemical, Sulfolobus islandicus; settings: 40 μM cA4, 2 μM enzyme, 70°C, one hour
In short: as §1

[13] = biological target: Sis0455 T10G; experiment: ITC binding of cA4 to Sis0455 T10G; parameters: species or system Sulfolobus islandicus; settings: 25°C, T10G mutant
In short: as §2

[14] = tested on: Sis0455 N138G; experiment: cA4 cleavage activity assay, LC ESI-MS, Sis0455 N138G; type: biochemical, Sulfolobus islandicus; settings: 40 μM cA4, 2 μM enzyme, 70°C, one hour
In short: as §1

[15] = tested on: Sis0455 D75G; experiment: ITC binding of cA4 to Sis0455 D75G; parameters: species or system Sulfolobus islandicus; settings: 25°C, D75G mutant
In short: as §2

[16] = biological target: Sis0455-K106G; experiment: ITC binding of cA4 to Sis0455-K106G; parameters: species or system Sulfolobus islandicus; settings: 25°C, K106G mutant
In short: as §2

[17] = biological target: SisCsx1; settings: cited from earlier work
[18] = biological target: Sis0455-S11G; experiment: ITC binding of cA4 to Sis0455-S11G; parameters: species or system Sulfolobus islandicus
[19] = biological target: Sis0455 E41G/R134G; experiment: ITC binding of cA4 to Sis0455 E41G/R134G; parameters: species or system Sulfolobus islandicus; settings: 25°C, E41G/R134G mutant
In short: as §2

[20] = biological target: Sis0455 N138G; experiment: ITC binding of cA4 to Sis0455 N138G; parameters: species or system Sulfolobus islandicus; settings: 25°C, N138G mutant
In short: as §2

[21] = tested on: Sis0811; experiment: cA4 cleavage time course, LC ESI-MS, Sis0811; type: biochemical, Sulfolobus islandicus; settings: 70°C
[22] = biological target: Sis0455 Q130G/Y133G; experiment: ITC binding of cA4 to Sis0455 Q130G/Y133G; parameters: species or system Sulfolobus islandicus; settings: 25°C, Q130G/Y133G mutant
In short: as §2

[23] = tested on: Sis0455; experiment: cA4 cleavage activity assay and time course, LC ESI-MS, Sis0455; type: biochemical, Sulfolobus islandicus; settings: time course, 40 μM cA4, 2 μM enzyme, 70°C

**Q.** Which cA4 cleavage activity [1] does the source give for Cyclic tetraadenylate [cA4] here?
**A.** did not affect catalysis

**Q.** And the “cA4 processing faster than Sso1393” value [2]?
**A.** 10 fold

**Q.** What about the Kd ([3]; ITC, 25°C, wild type Sis0455) of the same substance?
**A.** 2.2 nM and 2 nM

**Q.** What about the “higher affinity for cA4 of Sis0455 than Sis0811” value ([3]; Sis0455 versus Sis0811 (ref 37)) of the same substance?
**A.** 5 fold

**Q.** What about the “affinity higher than that of SisCsx1” value [4] of the same substance?
**A.** 2 fold

**Q.** What about the Kd [5] of the same substance?
**A.** 3.5 nM

**Q.** What about the cA4 cleavage activity [6] of the same substance?
**A.** abolished the cleavage activity

**Q.** And the “affinity for cA4 lower than Sis0455” value [7]?
**A.** 10 fold

**Q.** What about the cA4 cleavage activity [8] of the same substance?
**A.** did not affect catalysis

**Q.** And the cA4 cleavage activity [9]?
**A.** abrogated the nuclease activity

**Q.** And the cA4 cleavage activity [10]?
**A.** showed cA4 as major specie

**Q.** What about the cA4 binding [11] of the same substance?
**A.** abolished cA4 binding

**Q.** And the cA4 cleavage activity [12]?
**A.** did not affect catalysis

**Q.** What about the Kd [13] of the same substance?
**A.** 35.3 nM

**Q.** And the cA4 cleavage activity [14]?
**A.** did not affect catalysis

**Q.** What about the cA4 binding [15] of the same substance?
**A.** abolished cA4 binding

**Q.** What about the Kd [16] of the same substance?
**A.** 4100 nM

**Q.** And the Kd [17]?
**A.** 20 nM

**Q.** And the Kd ([18]; ITC, 25°C, S11G variant)?
**A.** 19.5 nM

**Q.** And the “decrease in the binding affinity” value ([18]; S11G variant versus wild type Sis0455)?
**A.** ~10 fold

**Q.** What about the Kd [19] of the same substance?
**A.** 1.9 nM

**Q.** What about the Kd [20] of the same substance?
**A.** 10.5 nM

**Q.** What about the “time to cleave the second phosphodiester bond converting all the linear product in the P1 dinucleotide” value ([21]; Sis0811) of the same substance?
**A.** 30 min

**Q.** And the “time to fully degrade cA4 producing 100% P1 product” value ([21]; Sis0811)?
**A.** 50 min

**Q.** What about the “time to convert almost 100% of the cyclic molecule in the P3 linear product” value ([21]; Sis0811, first phosphodiester) of the same substance?
**A.** 20 min

**Q.** What about the Kd [22] of the same substance?
**A.** 2600 nM

**Q.** What about the “time to fully degrade cA4 producing 100% P1 product” value [23] of the same substance?
**A.** 50 min
